Measured values collected from several papers.
Lines come from different studies, so protocols differ.
Cell line: A549
Read-out: cell growth or viability

`CCCCn1cnc2ccc(-c3ccc(NC(=O)NCCc4ccccc4)nc3)cc2c1=O` gave an IC50 of greater than 10 µM (CCK-8; 72 h).
With `C/C(=N/NC(=O)c1cn(-c2ccccc2)nc1-c1ccc(Br)cc1)c1c(O)cc(C)oc1=O` the IC50 was 140 µM (MTT; 48 h).
`CCCCC(=O)Nc1ccc(-c2ccc3ncn(CCC)c(=O)c3c2)cc1F` gave an IC50 of greater than 10 µM (CCK-8; 72 h).
The IC50 of `Cc1ccc(NNc2nc3c(Cl)cc(Cl)cc3c(=O)n2-c2ccccc2)cc1` is reported as greater than 200 µM (MTT; 48 h).
`CC(C)c1ccc(/C=C2\N=C(SCC(=O)O)N(c3ccccc3)C2=O)cc1` has an IC50 of 57.4 µg/mL (MTT).
`COc1cccc2c1C(=O)c1c(O)c3c(c(O)c1C2=O)C[C@@](O)(C(=O)CO)C[C@@H]3O[C@H]1C[C@H](N)[C@H](O)[C@H](C)O1` gave an IC50 of 0.52 µM (MTT; 72 h).
For `Fc1ccccc1Nc1nc(-c2ccncc2)nc2c1CNCC2`, the IC50 was greater than 100 µM (MTT).
The IC50 of `OC1CCN(c2ccc(/C=N/NC(=S)NC3CCCCC3)cc2)CC1` is reported as 3.83 µM (MTT; 24 h).
With `C/C(=N\CCNCCNCC/N=C(\C)c1c(O)c2ccccc2oc1=O)c1c(O)c2ccccc2oc1=O` the IC50 was 6.66 µM (MTT; 48 h).
`NS(=O)(=O)c1ccc(-n2nc(C(=O)NN=Cc3ccccc3O)cc2-c2ccccc2)cc1` gave an IC50 of 9.25 µM (fluorescence; 48 h).
For `O=C(O)c1ccc(NCc2cccc(O)c2)cc1`, the IC50 was greater than 100 µM (resazurin; 72 h).
For `CCCn1cnc2ccc(-c3ccc(N4CCCC4=O)nc3)cc2c1=O`, the IC50 was greater than 10 µM (CCK-8; 72 h).
The IC50 of `O=C(Nc1ccc(F)cc1)Nc1nc2cc(-c3ccc4ncn(CCN5CCOCC5)c(=O)c4c3)ccc2s1` is reported as 2.51 µM (MTT; 72 h).
`CC(C)[C@@H]1NC(=O)[C@@H](CCCCN)NC(=O)[C@H]([C@@H](C)O)NC(=O)[C@@H](CCCN)NC(=O)[C@H](Cc2ccccc2)NC(=O)[C@@H](Cc2ccccc2)NC1=O` has an IC50 of greater than 100 µM (ATP luminescence; 72 h).
The IC50 of `CC(C)Cc1ccc([C@H](C)C(=O)O)cc1` is reported as 349 µM (SRB; 72 h).
With `CCCC(=O)Nc1ccc(-c2ccc3ncn(Cc4ccc(C)cc4)c(=O)c3c2)cn1` the IC50 was greater than 10 µM (CCK-8; 72 h).
The IC50 of `O=C(Nc1nc2cc(-c3ccc4ncn(Cc5ccccc5)c(=O)c4c3)ccc2s1)c1ccccc1` is reported as greater than 20 µM (MTT; 72 h).
With `O=C(Nc1ccc(-c2ccc3ncn(Cc4ccccc4)c(=O)c3c2)cn1)c1ccco1` the IC50 was greater than 10 µM (CCK-8; 72 h).
`O=c1[nH]cc(F)c(=O)[nH]1` has an IC50 of 11.8 µM (MTT; 48 h).
For `O=C(Nc1ccc(F)cc1)Nc1nc2cc(-c3ccc4ncn(Cc5ccccc5)c(=O)c4c3)ccc2s1`, the IC50 was 2.83 µM (MTT; 72 h).
`O=C(O)c1ccc(NCc2ccccc2)cc1` gave an IC50 of greater than 100 µM (resazurin; 72 h).
`CCCn1cnc2ccc(-c3ccc(NC(=O)CC(C)CC)nc3)cc2c1=O` (centres unmarked) gave an IC50 of 1.49 µM (CCK-8; 72 h).
For `COC(=O)c1cc(C(C)=NNc2nc(-c3ccc4c(c3)OCCCO4)cs2)ccc1O`, the IC50 was 180 µM (MTT; 96 h).
